pEC50, pIC50: −log10 of the molar value. ≈ marks a conversion by molar mass, not a printed value. Calls of active or inactive are those of the source. The calls are words filed in the database; no cut-off is given here.
What was measured:
[1] = tested on: Leishmania amazonensis; assay: Antileishmanial activity against Leishmania amazonensis MHOM/BR/1973/M2269 promastigotes after 24 hrs by MTT assay; format: functional, organism-based; settings: MHOM/BR/1973/M2269, 24 h
Procedure, shortened: (§1)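 Promastigotes (L. amazonensis, L. infantum; 26 °C, M199 with 20% heat-inactivated FBS, hemin, adenine, L-glutamine, plus 5% human urine for L. infantum) or T. cruzi Y epimastigotes (LIT with hemin, 10% FCS, 28 °C). Exposed to a series of concentrations for 24 h. Viability read by MTT. EC50 from sigmoidal fit of concentration–response. Triplicates, repeated two or three times.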

[2] = tested on: Leishmania infantum; assay: Antileishmanial activity against Leishmania infantum MHOM/BR/1972/LD promastigotes after 24 hrs by MTT assay; format: functional, organism-based; procedure, shortened: as §1
[3] = tested on: Trypanosoma cruzi; assay: Antitrypanosomal activity against Trypanosoma cruzi Y epimastigotes after 24 hrs by MTT assay; format: functional, organism-based; procedure, shortened: as §1
[4] = tested on: Plasmodium falciparum; assay: Antiplasmodial activity against drug-sensitive blood stage Plasmodium falciparum 3D7 by SYBR green 1 staining based fluorescence assay; format: functional, organism-based
Procedure, shortened: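 Sorbitol-synchronized ring-stage 3D7 exposed to a range of concentrations (samples in 0.05% DMSO), in triplicate. Then lysed with Tris/EDTA/saponin/Triton buffer containing SYBR Green I (1:20000) for 30 min. IC50 from curve fitting against untreated growth.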

[5] = tested on: Plasmodium falciparum; assay: Antiplasmodial activity against chloroquine/pyrimethamine-resistant Plasmodium falciparum K1 assessed as reduction in [3H]hypoxanthine incorporation pretreated for 48 hrs followed by [3H]hypoxanthine addition measured after 24 hrs by liquid scintillation counting method; format: functional, organism-based
[6] = tested on: Leishmania donovani; assay: Antileishmanial activity against Leishmania donovani MHOM/ET/67/L82 amastigote forms after 72 hrs by alamar blue staining based fluorescence assay; format: functional, organism-based; settings: MHOM/ET/67/L82, 72 h
[7] = tested on: Trypanosoma brucei rhodesiense; assay: Antitrypanosomal activity against Trypanosoma brucei rhodesiense STIB 900 bloodstream forms after 72 hrs by alamar blue staining based fluorescence assay; format: functional, organism-based; settings: STIB 900, 72 h
[8] = tested on: Leishmania amazonensis; assay: Antileishmanial activity against Leishmania amazonensis amastigotes infected in BALB/c mouse BMDM assessed as reduction in intracellular amastigotes at 50 uM after 24 hrs by microscopic analysis relative to control; format: functional; design: scale not given: the % may be the effect or the level left
Procedure, shortened: (§2)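 BALB/c bone marrow macrophages infected with stationary-phase L. amazonensis promastigotes (MOI 10) for 1 h, then washed and held 24 h at 33 °C, 5% CO2. Treated with 6.125, 25, 50 or 100 μM for 24 h at 33 °C. Cells MeOH-fixed and stained. Amastigotes counted in 300 cells per coverslip on triplicate coverslips. Expressed as % reduction versus untreated infected cells. Two independent experiments.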

[9] = tested on: BMDM; assay: Cytotoxicity against BALB/c mouse BMDM after 24 hrs by MTT assay; format: cell-based
Procedure, shortened: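 Differentiated BALB/c female mouse bone marrow macrophages incubated at 37 °C with increasing concentrations for 24 h. Viability read by MTT and CC50 calculated.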

[10] = tested on: Leishmania amazonensis; assay: Antileishmanial activity against Leishmania amazonensis amastigotes infected in BALB/c mouse BMDM assessed as reduction in intracellular amastigotes at 25 uM after 24 hrs by microscopic analysis relative to control; format: functional; design: scale not given: the % may be the effect or the level left; procedure, shortened: as §2
[11] = tested on: Leishmania amazonensis; assay: Antileishmanial activity against Leishmania amazonensis amastigotes infected in BALB/c mouse BMDM assessed as reduction in intracellular amastigotes at 100 uM after 24 hrs by microscopic analysis relative to control; format: functional; design: scale not given: the % may be the effect or the level left; procedure, shortened: as §2
[12] = tested on: Leishmania amazonensis; assay: Antileishmanial activity against Leishmania amazonensis amastigotes infected in BALB/c mouse BMDM assessed as reduction in intracellular amastigotes after 24 hrs by microscopic analysis; format: functional, organism-based; procedure, shortened: as §2
[13] = tested on: Leishmania amazonensis; assay: Antileishmanial activity against Leishmania amazonensis amastigotes infected in BALB/c mouse BMDM assessed as reduction in intracellular amastigotes at 6.125 uM after 24 hrs by microscopic analysis relative to control; format: functional; design: scale not given: the % may be the effect or the level left; procedure, shortened: as §2
[14] = Selectivity index, ratio of MDL50 for human HepG2 cells to IC50 for drug-sensitive blood stage Plasmodium falciparum 3D7; format: toxicity; settings: HepG2 cells versus blood stage Plasmodium falciparum 3D7, read-out: Selectivity Index
[15] = tested on: HepG2; assay: Cytotoxicity against human HepG2 cells assessed as morphological changes at 10 uM by microscopic method; format: cell-based; settings: hepg2, 10 µM
Procedure, shortened: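 HepG2 cells treated at 10 μM for 24 h. Microscopic morphology compared with untreated cells.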

[16] = tested on: Plasmodium falciparum; assay: Synergistic antiplasmodial activity against chloroquine/cycloguanil/pyrimethamine-resistant blood stage Plasmodium falciparum K1 in presence of artesunate; format: functional
Procedure, shortened: (§3)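 Each drug's stock was made in complete medium so that the final concentration approximates its IC50 after 3–4 twofold dilutions. Stocks were mixed v/v at ratios ranging from 0:5 to 5:0 and serially diluted two-fold to seven concentrations. FIC50 was computed for each drug and summed as ΣFIC50.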

[17] = tested on: Plasmodium falciparum; assay: Antiplasmodial activity against chloroquine/cycloguanil/pyrimethamine-resistant blood stage Plasmodium falciparum K1 assessed as morphological changes at 10 times IC50 after 8 to 16 hrs by microscopic analysis; format: functional, organism-based
Procedure, shortened: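 Highly synchronized blood-stage parasites were kept under continuous treatment, with a DMSO-treated control. Morphology was examined by microscopy at 0, 8, 16 and 32 h post-synchronization. Images are representative of three independent experiments.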

[18] = tested on: Plasmodium falciparum; assay: Antiplasmodial activity against drug-sensitive blood stage Plasmodium falciparum 3D7 ring forms assessed as morphological changes at 10 times IC50 after 8 to 16 hrs by microscopic analysis; format: functional, organism-based
Procedure, shortened: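 Morphology examined by microscopy at 0, 8, 16 and 32 h post-synchronization. Three independent experiments.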

[19] = tested on: Plasmodium falciparum; assay: Antiplasmodial activity against chloroquine/cycloguanil/pyrimethamine-resistant blood stage Plasmodium falciparum K1 by SYBR green 1 staining based fluorescence assay; format: functional, organism-based
Procedure, shortened: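 Freshly sorbitol-synchronized ring stages were exposed in triplicate to a concentration series, solubilized in 0.05% DMSO (v/v), alongside sample-free cultures. Cells were lysed for 30 min in 20 mM Tris pH 7.5, 5 mM EDTA, 0.008% saponin and 0.08% Triton X-100 with SYBR green I (1:20000). IC50 was obtained by curve fitting against untreated growth.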

[20] = tested on: Plasmodium falciparum; assay: Synergistic antiplasmodial activity against drug-sensitive blood stage Plasmodium falciparum 3D7 in presence of artesunate; format: functional; procedure, shortened: as §3
[21] = Cytotoxicity against human HepG2 cells after 24 hrs by MTT assay; format: cell-based; settings: read-out: MDL50
Procedure, shortened: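 HepG2 cells grown in RPMI-1640 with 10% FBS, seeded at 5 × 10^3 cells/well and allowed to adhere for 18 h. Exposed to 1,000–1 μg/mL for 24 h at 37 °C, 5% CO2. MTT (5 mg/mL stock) added for 3 h, formazan dissolved in DMSO, absorbance read at 570 and 630 nm. Viability expressed as % of untreated control after background subtraction.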

SMILES | pEC50 [1] | pEC50 [2] | pEC50 [3] | pIC50 [4] | further results
O=C(NCCCCNCCCNC(=O)c1cc2ccccc2[nH]1)c1cc2ccccc2[nH]1 | < 4.00 | < 4.00 | < 4.00 | < 5.00 | –
CC(=O)N(CCCCNC(=O)c1cc(Br)c(Br)[nH]1)CCCNC(=O)c1cc(Br)c(Br)[nH]1 | < 4.00 | < 4.00 | < 4.00 | < 5.00 | –
Cc1cccc(C(=O)NCCCCNCCCNC(=O)c2cccc(C)n2)n1 | < 4.00 | < 4.00 | < 4.00 | < 5.00 | –
O=C(NCCCCNCCCNC(=O)c1nc2ccccc2[nH]1)c1nc2ccccc2[nH]1 | < 4.00 | < 4.00 | < 4.00 | < 5.00 | –
Cc1ccc(C(=O)NCCCCNCCCNC(=O)c2ccc(C)s2)s1 | < 4.00 | < 4.00 | < 4.00 | < 5.00 | –
NC1NC(=O)/C(=C2/CCNC(=O)c3[nH]cc(Br)c32)N1 (stereo not given) [SPONGIACIDIN B] | – | – | – | – | IC50 [5]: 1.09 µg/mL (≈ 3.34 µM)
O=C(NCCCCCNC(=O)c1ccc[nH]1)c1ccc[nH]1 | < 4.00 | < 4.00 | < 4.30 | < 5.00 | –
O=C(NCCCCCCCCNC(=O)c1cc(Br)c(Br)[nH]1)c1cc(Br)c(Br)[nH]1 | < 4.00 | < 4.00 | < 4.00 | < 5.00 | –
NC[C@H]1[C@@H]2CN3C(=O)c4cc(Br)c(Br)n4[C@H]4NC(N)=N[C@]43[C@H]2[C@@]2(N=C(N)N[C@@H]2O)[C@@H]1Cl | – | – | – | – | IC50 [6]: 1.48 µg/mL (≈ 2.56 µM); IC50 [5]: 1.48 µg/mL (≈ 2.56 µM); IC50 [7]: 0.46 µg/mL (≈ 0.796 µM)
O=C(NCCCCNCCCNC(=O)c1ccc(Br)s1)c1ccc(Br)s1 | 4.12 | 4.70 | < 4.00 | < 5.00 | Activity [8]: 58.8%; CC50 [9]: > 100 µM; Activity [10]: 41.5%; Activity [11]: 79.5%; Activity [12]: Dose-dependent effect; Activity [13]: 46.4%
O=C(NCCCCNCCCNC(=O)c1cc(Br)c(Br)[nH]1)c1cc(Br)c(Br)[nH]1 | < 4.00 | < 4.00 | < 4.00 | 6.00 | selectivity ratio [14]: 15; Activity [15]: Non-Toxic; fractional inhibitory concentration index (FICI) [16]: 1; Activity [17]: Active; Activity [18]: Active; pIC50 [19]: 5.96; fractional inhibitory concentration index (FICI) [20]: 1; CC50 at 24 h [21]: 16 µM
O=C(O)CC1CNC(=O)c2cc(Br)c(Br)n21 (stereo not given) | – | – | – | – | IC50 [6]: 3.85 µg/mL (≈ 10.9 µM); IC50 [7]: 1.53 µg/mL (≈ 4.35 µM)
O=C(NCCCCNCCCNC(=O)c1ccc(F)[nH]1)c1ccc(F)[nH]1 | < 4.00 | < 4.00 | < 4.00 | < 5.00 | –
